Experiments:
Format in all cases: functional
MOLT-4 = test: Growth inhibition of human MOLT4 cells at 10 uM after 48 hrs by coulter counter analysis; conditions: MOLT-4, 48 h, read-out: GI
How it was run: (§1)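 Single-dose NCI 60-line panel screen of test compounds. Cells grown in RPMI 1640 with 10% FBS. Compounds dissolved in DMSO, then diluted in phosphate buffer saline (final DMSO below 1%). Wells run in duplicate at 6 × 10⁴ cells/ml. Controls held PBS and DMSO at matching dilutions. Incubation 48 h at 37 °C under humidified 5% CO2. Cells diluted tenfold in saline and counted by Coulter counter. Percent growth inhibition taken from mean-graph of treated-cell growth.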

RPMI-8226 = test: Growth inhibition of human RPMI8226 cells at 10 uM after 48 hrs by coulter counter analysis; conditions: RPMI-8226, 48 h, read-out: GI; how it was run: as §1
SR = test: Growth inhibition of human SR cells at 10 uM after 48 hrs by coulter counter analysis; conditions: read-out: GI
How it was run: (§2)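 Single-dose screen in the NCI 60 cell line panel. Cells grown in RPMI 1640 with 10% FBS. Compounds dissolved in DMSO and diluted in phosphate buffered saline, final DMSO under 1%. Duplicate wells seeded from culture at 6 × 10⁴ cells/ml. Incubated 48 h at 37 °C, humidified, 5% CO2. Cells diluted tenfold in saline and Coulter-counted. Percent growth inhibition computed against PBS/DMSO controls.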

A549 = test: Growth inhibition of human A549/ATCC cells at 10 uM after 48 hrs by coulter counter analysis; conditions: A549, 48 h, read-out: GI; how it was run: as §1
NCI-H226 = test: Growth inhibition of human NCI-H226 cells at 10 uM after 48 hrs by coulter counter analysis; conditions: NCI-H226, 48 h, read-out: GI; how it was run: as §1
NCI-H322M = test: Growth inhibition of human NCI-H322M cells at 10 uM after 48 hrs by coulter counter analysis; conditions: read-out: GI; how it was run: as §1
NCI-H460 = test: Growth inhibition of human NCI-H460 cells at 10 uM after 48 hrs by coulter counter analysis; conditions: NCI-H460, 48 h, read-out: GI; how it was run: as §1
NCI-H522 = test: Growth inhibition of human NCI-H522 cells at 10 uM after 48 hrs by coulter counter analysis; conditions: NCI-H522, 48 h, read-out: GI; how it was run: as §1
COLO 205 = test: Growth inhibition of human COLO205 cells at 10 uM after 48 hrs by coulter counter analysis; conditions: COLO 205, 48 h, read-out: GI; how it was run: as §1
HCC 2998 = test: Growth inhibition of human HCC2998 cells at 10 uM after 48 hrs by coulter counter analysis; conditions: HCC 2998, 48 h, read-out: GI; how it was run: as §1
HCT-116 = test: Growth inhibition of human HCT116 cells at 10 uM after 48 hrs by coulter counter analysis; conditions: HCT-116, 48 h, read-out: GI; how it was run: as §1
HCT-15 = test: Growth inhibition of human HCT15 cells at 10 uM after 48 hrs by coulter counter analysis; conditions: HCT-15, 48 h, read-out: GI; how it was run: as §1
HT-29 = test: Growth inhibition of human HT-29 cells at 10 uM after 48 hrs by coulter counter analysis; conditions: HT-29, 48 h, read-out: GI; how it was run: as §1
KM12 = test: Growth inhibition of human KM12 cells at 10 uM after 48 hrs by coulter counter analysis; conditions: KM12, 48 h, read-out: GI; how it was run: as §1
SW-620 = test: Growth inhibition of human SW620 cells at 10 uM after 48 hrs by coulter counter analysis; conditions: SW-620, 48 h, read-out: GI; how it was run: as §2
SF-268 = test: Growth inhibition of human SF268 cells at 10 uM after 48 hrs by coulter counter analysis; conditions: SF-268, 48 h, read-out: GI; how it was run: as §1
SF-539 = test: Growth inhibition of human SF539 cells at 10 uM after 48 hrs by coulter counter analysis; conditions: SF-539, 48 h, read-out: GI; how it was run: as §1
SNB-75 = test: Growth inhibition of human SNB75 cells at 10 uM after 48 hrs by coulter counter analysis; conditions: SNB-75, 48 h, read-out: GI; how it was run: as §2
LOX IMVI = test: Growth inhibition of human LOXIMVI cells at 10 uM after 48 hrs by coulter counter analysis; conditions: read-out: GI; how it was run: as §1
M14 = test: Growth inhibition of human M14 cells at 10 uM after 48 hrs by coulter counter analysis; conditions: M14, 48 h, read-out: GI; how it was run: as §1
MDA-MB-435 = test: Growth inhibition of human MDA-MB-435 cells at 10 uM after 48 hrs by coulter counter analysis; conditions: MDA-MB-435, 48 h, read-out: GI; how it was run: as §1
SK-MEL-28 = test: Growth inhibition of human SK-MEL-28 cells at 10 uM after 48 hrs by coulter counter analysis; conditions: SK-MEL-28, 48 h, read-out: GI; how it was run: as §1
SK-MEL-5 = test: Growth inhibition of human SK-MEL-5 cells at 10 uM after 48 hrs by coulter counter analysis; conditions: SK-MEL-5, 48 h, read-out: GI; how it was run: as §1
IGROV-1 = test: Growth inhibition of human IGROV1 cells at 10 uM after 48 hrs by coulter counter analysis; conditions: IGROV-1, 48 h, read-out: GI; how it was run: as §1
OVCAR-4 = test: Growth inhibition of human OVCAR4 cells at 10 uM after 48 hrs by coulter counter analysis; conditions: OVCAR-4, 48 h, read-out: GI; how it was run: as §1
[1] = Growth inhibition of human NCI-ADR-RES cells at 10 uM after 48 hrs by coulter counter analysis; conditions: read-out: GI; how it was run: as §1
786-0 = test: Growth inhibition of human 786-0 cells at 10 uM after 48 hrs by coulter counter analysis; conditions: 786-0, 48 h, read-out: GI; how it was run: as §1
ACHN = test: Growth inhibition of human ACHN cells at 10 uM after 48 hrs by coulter counter analysis; conditions: read-out: GI; how it was run: as §1
CAKI-1 = test: Growth inhibition of human Caki1 cells at 10 uM after 48 hrs by coulter counter analysis; conditions: CAKI-1, 48 h, read-out: GI; how it was run: as §1
RXF 393 = test: Growth inhibition of human RXF393 cells at 10 uM after 48 hrs by coulter counter analysis; conditions: RXF 393, 48 h, read-out: GI; how it was run: as §1
PC-3 = test: Growth inhibition of human PC3 cells at 10 uM after 48 hrs by coulter counter analysis; conditions: PC-3, 48 h, read-out: GI; how it was run: as §1
DU-145 = test: Growth inhibition of human DU145 cells at 10 uM after 48 hrs by coulter counter analysis; conditions: DU-145, 48 h, read-out: GI; how it was run: as §1
MCF7 = test: Growth inhibition of human MCF7 cells at 10 uM after 48 hrs by coulter counter analysis; conditions: MCF7, 48 h, read-out: GI; how it was run: as §1
MDA-MB-231 = test: Growth inhibition of human MDA-MB-231 cells at 10 uM after 48 hrs by coulter counter analysis; conditions: MDA-MB-231, 48 h, read-out: GI; how it was run: as §1
[2] = Growth inhibition of human Hs 578T cells at 10 uM after 48 hrs by coulter counter analysis; conditions: read-out: GI; how it was run: as §1
CCRF-CEM = test: Growth inhibition of human CCRF-CEM cells at 10 uM after 48 hrs by coulter counter analysis; conditions: read-out: GI; how it was run: as §1

SMILES	inhibition of growth at 10 µM (MOLT-4) [%]	inhibition of growth at 10 µM (RPMI-8226) [%]	inhibition of growth at 10 µM (SR) [%]	inhibition of growth at 10 µM (A549) [%]	inhibition of growth at 10 µM (NCI-H226) [%]	inhibition of growth at 10 µM (NCI-H322M) [%]	inhibition of growth at 10 µM (NCI-H460) [%]	inhibition of growth at 10 µM (NCI-H522) [%]	inhibition of growth at 10 µM (COLO 205) [%]	inhibition of growth at 10 µM (HCC 2998) [%]	inhibition of growth at 10 µM (HCT-116) [%]	inhibition of growth at 10 µM (HCT-15) [%]	inhibition of growth at 10 µM (HT-29) [%]	inhibition of growth at 10 µM (KM12) [%]	inhibition of growth at 10 µM (SW-620) [%]	inhibition of growth at 10 µM (SF-268) [%]	inhibition of growth at 10 µM (SF-539) [%]	inhibition of growth at 10 µM (SNB-75) [%]	inhibition of growth at 10 µM (LOX IMVI) [%]	inhibition of growth at 10 µM (M14) [%]	further results
CCOC(=O)c1sc(NC(=O)C(C)N2CCCCC2)nc1C (configuration not stated)	< 10	< 10	< 10	< 10	< 10	< 10	< 10	< 10	< 10	< 10	< 10	< 10	< 10	< 10	< 10	< 10	< 10	< 10	< 10	< 10	inhibition of growth at 10 µM (MDA-MB-435): < 10%; inhibition of growth at 10 µM (SK-MEL-28): < 10%; inhibition of growth at 10 µM (SK-MEL-5): < 10%; inhibition of growth at 10 µM (IGROV-1): < 10%; inhibition of growth at 10 µM (OVCAR-4): < 10%; inhibition of growth at 10 µM [1]: < 10%; inhibition of growth at 10 µM (786-0): < 10%; inhibition of growth at 10 µM (ACHN): < 10%; inhibition of growth at 10 µM (CAKI-1): 12.2%; inhibition of growth at 10 µM (RXF 393): < 10%; inhibition of growth at 10 µM (PC-3): < 10%; inhibition of growth at 10 µM (DU-145): < 10%; inhibition of growth at 10 µM (MCF7): < 10%; inhibition of growth at 10 µM (MDA-MB-231): < 10%; inhibition of growth at 10 µM [2]: < 10%; inhibition of growth at 10 µM (CCRF-CEM): < 10%
CCOC(=O)c1sc(NC(=O)C(C)N2CCN(C)CC2)nc1C (configuration not stated)	< 10	< 10	< 10	< 10	< 10	< 10	< 10	< 10	< 10	< 10	< 10	< 10	< 10	< 10	< 10	< 10	< 10	< 10	< 10	< 10	inhibition of growth at 10 µM (MDA-MB-435): < 10%; inhibition of growth at 10 µM (SK-MEL-28): < 10%; inhibition of growth at 10 µM (SK-MEL-5): < 10%; inhibition of growth at 10 µM (IGROV-1): < 10%; inhibition of growth at 10 µM (OVCAR-4): < 10%; inhibition of growth at 10 µM [1]: < 10%; inhibition of growth at 10 µM (786-0): < 10%; inhibition of growth at 10 µM (ACHN): < 10%; inhibition of growth at 10 µM (CAKI-1): < 10%; inhibition of growth at 10 µM (RXF 393): < 10%; inhibition of growth at 10 µM (PC-3): < 10%; inhibition of growth at 10 µM (DU-145): < 10%; inhibition of growth at 10 µM (MCF7): < 10%; inhibition of growth at 10 µM (MDA-MB-231): < 10%; inhibition of growth at 10 µM [2]: < 10%; inhibition of growth at 10 µM (CCRF-CEM): < 10%
